Reference: ChEMBL document CHEMBL4837222, “Design and synthesis of novel benzothiophene analogs as selective estrogen receptor covalent antagonists against breast cancer” (Eur J Med Chem, 2021)
Active and inactive are the calls of the source. The calls are words filed in the database; no cut-off is given here.

Legend:
[1] = system: MCF7; assay: Antiproliferative activity against human MCF7 cells assessed as reduction in cell growth incubated for 48 hrs by CCK8 assay; format: functional, cell-based; settings: MCF7, 48 h
How it was run: (§1)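 CCK-8 viability assay. Cells seeded at 4000/well in 10% FBS medium for 24 h, then given compound diluted from DMSO stocks into 2% FBS medium at 100, 50, 25, 12.5, 6.25 and 3.125 µM (0.1% DMSO final). After 48 h, CCK-8 was added (0.5 mg/mL) for 2 h at 37 °C and OD450 read. Triplicates; IC50 fitted from mean viability.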

[2] = system: MDA-MB-231; assay: Antiproliferative activity against human MDA-MB-231 cells assessed as reduction in cell growth incubated for 48 hrs by CCK8 assay; format: functional, cell-based; settings: MDA-MB-231, 48 h; how it was run: as §1
[3] = system: Ishikawa; assay: Antiproliferative activity against human Ishikawa cells assessed as reduction in cell growth incubated for 48 hrs by CCK8 assay; format: functional, cell-based; how it was run: as §1
[4] = system: MCF7; assay: Downregulation of ERalpha expression in human MCF7 cells at 0.5 uM incubated for 24 hrs by Western blot assay; format: functional, cell-based
How it was run: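 MCF-7 cells were kept in phenol red-free DMEM/F12 with 10% serum for 72 h before plating, then treated at 125, 250 and 500 nM for 24 h. Cells were lysed in RIPA buffer, protein was measured by BCA, and equal amounts were run on 10% SDS-PAGE and transferred to PVDF. ERα band intensity was normalized to GAPDH in each repeat.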

[5] = Half life in rat plasma; format: ADME, cell-free
[6] = target: T1, Estrogen receptor (Homo sapiens) (UniProt P03372); assay: Covalent antagonist activity at ERalpha in human MCF7 cells assessed as decrease in estradiol-induced TFF1 mRNA expression level at 0.25 to 10 uM measured after 24 hrs by RT-PCR analysis; format: cell-based; settings: filed as antagonist, dose 0.25-10 µM
T1 sequence (whole entry): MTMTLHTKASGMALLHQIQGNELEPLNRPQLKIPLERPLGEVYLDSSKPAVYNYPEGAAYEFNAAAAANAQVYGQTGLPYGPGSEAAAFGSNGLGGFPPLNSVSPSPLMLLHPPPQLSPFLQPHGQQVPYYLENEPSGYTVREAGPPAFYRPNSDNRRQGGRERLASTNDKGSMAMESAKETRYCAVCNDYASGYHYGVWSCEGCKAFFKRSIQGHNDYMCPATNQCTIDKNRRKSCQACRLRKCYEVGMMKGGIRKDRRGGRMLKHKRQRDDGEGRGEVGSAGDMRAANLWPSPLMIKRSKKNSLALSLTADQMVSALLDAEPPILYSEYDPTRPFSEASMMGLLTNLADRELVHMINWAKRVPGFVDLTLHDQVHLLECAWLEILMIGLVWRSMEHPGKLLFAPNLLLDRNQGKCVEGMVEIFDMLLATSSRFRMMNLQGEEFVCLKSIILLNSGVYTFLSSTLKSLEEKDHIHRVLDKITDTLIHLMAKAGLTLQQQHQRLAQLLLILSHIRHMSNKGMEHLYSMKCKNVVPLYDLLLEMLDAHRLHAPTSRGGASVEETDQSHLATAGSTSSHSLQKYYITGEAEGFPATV
How it was run: (§2)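 MCF-7 cells stimulated with estradiol, then co-incubated 24 h with compound at 0.25, 0.5, 1 and 10 µM. RNA was reverse-transcribed and GREB1 or TFF1 measured by SYBR Green qPCR: 95 °C 10 min, then 40 cycles of 95 °C 5 s, 60 °C 60 s, 95 °C 15 s. Normalised to GAPDH, ΔΔCT method.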

[7] = target: T1, Estrogen receptor (Homo sapiens); assay: Covalent antagonist activity at ERalpha in human MCF7 cells assessed as decrease in estradiol-induced GREB1 mRNA expression level at 0.25 to 10 uM measured after 24 hrs by RT-PCR analysis; format: cell-based; settings: filed as antagonist, dose 0.25-10 µM; how it was run: as §2
[8] = target: T1, Estrogen receptor (Homo sapiens); assay: Covalent antagonist activity at ERalpha receptor in human ishikawa cells assessed as suppression of E2-stimulated PGR expression at 0.25 to 10 uM measured after 3 days by RT-PCR analysis; format: cell-based; settings: filed as antagonist, dose 0.25-10 µM, time 3.0 day
How it was run: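 Ishikawa cells stimulated with E2 and exposed 3 days to compound at 0.25, 0.5, 1 and 10 µM. PGR mRNA quantified by SYBR Green real-time PCR, normalised to GAPDH, ΔΔCT method.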

[9] = Half life in rat liver microsomes; format: ADME, Microsome
[10] = Intrinsic clearance in rat; format: ADME
[11] = system: Ishikawa; assay: Potency index, ratio of raloxifene IC50 to test compound IC50 for human Ishikawa cells assessed as reduction in cell growth incubated for 48 hrs by CCK8 assay; format: functional
[12] = system: MCF7; assay: Potency index, ratio of raloxifene IC50 to test compound IC50 for human MCF7 cells assessed as reduction in cell growth incubated for 48 hrs by CCK8 assay; format: functional

SMILES: O=C(/C=C/CNCCOc1ccc(Oc2c(-c3ccc(F)cc3)sc3cc(O)ccc23)cc1)N1CCOCC1
- IC50 [1]: 8.24 µM
- IC50 [2]: > 50 µM
- IC50 [3]: 18.6 µM

SMILES: CNC(=O)/C=C/CNCCOc1ccc(Oc2c(-c3ccc(F)cc3)sc3cc(O)ccc23)cc1
- IC50 [1]: 16.1 µM
- IC50 [2]: > 50 µM
- IC50 [3]: 15.5 µM

SMILES: CN(C)C(=O)/C=C/CN1CC(Oc2ccc(Oc3c(-c4ccc(F)cc4)sc4cc(O)ccc34)cc2)C1
- IC50 [1]: 22.3 µM
- IC50 [2]: > 50 µM
- IC50 [3]: 11.2 µM

SMILES: O=C(c1ccc(OCCN2CCCCC2)cc1)c1c(-c2ccc(O)cc2)sc2cc(O)ccc12 [RALOXIFENE]
- IC50 [1]: 19.9 µM
- IC50 [2]: > 50 µM
- IC50 [3]: 12.4 µM

SMILES: O=C(/C=C/CNCCOc1ccc(Oc2c(-c3ccc(F)cc3)sc3cc(O)ccc23)cc1)N1CCCC1
- IC50 [1]: 7.61 µM
- IC50 [2]: > 50 µM
- IC50 [3]: 11.2 µM

SMILES: CN(C)C(=O)/C=C/CNCCOc1ccc(Oc2c(-c3ccc(F)cc3)sc3cc(O)ccc23)cc1
- IC50 [1]: 13.8 µM
- IC50 [2]: > 50 µM
- IC50 [3]: 11.9 µM

SMILES: C[C@]12CC[C@@H]3c4ccc(O)cc4C[C@@H](CCCCCCCCC[S+]([O-])CCCC(F)(F)C(F)(F)F)[C@H]3[C@@H]1CC[C@@H]2O (some centres not stated)
- inhibition [4]: inactive

SMILES: CC(Cc1cccc(C(F)(F)F)c1)NCCOC(=O)c1ccccc1 (configuration not stated) [BENFLUOREX]
- half-life [5]: 28.3 min

SMILES: O=C(CCCNCCOc1ccc(Oc2c(-c3ccc(F)cc3)sc3cc(O)ccc23)cc1)N1CCC1
- IC50 [1]: > 25 µM
- inhibition [6]: Active
- IC50 [2]: > 50 µM
- IC50 [3]: > 25 µM
- inhibition [7]: Active
- inhibition [8]: Active

SMILES: CC/C(=C(\c1ccccc1)c1ccc(OCCN(C)C)cc1)c1ccccc1 [TAMOXIFEN]
- IC50 [2]: > 50 µM
- IC50 [3]: 16.8 µM

SMILES: C/C=C/C(=O)N1CC(Oc2ccc(Oc3c(-c4ccc(F)cc4)sc4cc(O)ccc34)cc2)C1
- IC50 [1]: 28 µM
- IC50 [2]: > 50 µM
- IC50 [3]: 9.4 µM

SMILES: C=CC(=O)N1CC(Oc2ccc(Oc3c(-c4ccc(F)cc4)sc4cc(O)ccc34)cc2)C1
- IC50 [1]: 23.5 µM
- IC50 [2]: > 50 µM
- IC50 [3]: 12.3 µM

SMILES: C=C(C)C(=O)NCCOc1ccc(Oc2c(-c3ccc(F)cc3)sc3cc(O)ccc23)cc1
- IC50 [1]: > 25 µM
- IC50 [2]: > 50 µM
- IC50 [3]: > 25 µM

SMILES: O=C(c1ccc(F)cc1)C1CCN(CCn2c(=O)[nH]c3ccccc3c2=O)CC1 [KETANSERIN]
- half-life [9]: 18.8 min
- CLint scaled [10]: 132 mL/min/kg

SMILES: O=C(/C=C/CN1CC(Oc2ccc(Oc3c(-c4ccc(F)cc4)sc4cc(O)ccc34)cc2)C1)N1CCOCC1
- IC50 [1]: 8.9 µM
- IC50 [2]: > 50 µM
- IC50 [3]: 9.84 µM
- Ratio IC50 [11]: 1.26
- Ratio IC50 [12]: 2

SMILES: C=C(C)C(=O)N1CC(Oc2ccc(Oc3c(-c4ccc(F)cc4)sc4cc(O)ccc34)cc2)C1
- IC50 [1]: > 25 µM
- IC50 [2]: > 50 µM
- IC50 [3]: 14.2 µM

SMILES: CNC(=O)/C=C/CN1CC(Oc2ccc(Oc3c(-c4ccc(F)cc4)sc4cc(O)ccc34)cc2)C1
- IC50 [1]: > 25 µM
- IC50 [2]: > 50 µM
- IC50 [3]: > 25 µM

SMILES: C=CC(=O)NCCOc1ccc(Oc2c(-c3ccc(F)cc3)sc3cc(O)ccc23)cc1
- IC50 [1]: 23 µM
- IC50 [2]: > 50 µM
- IC50 [3]: > 25 µM

SMILES: O=C(/C=C/CN1CC(Oc2ccc(Oc3c(-c4ccc(F)cc4)sc4cc(O)ccc34)cc2)C1)N1CCC1
- IC50 [1]: > 25 µM
- IC50 [2]: > 50 µM
- IC50 [3]: 5.45 µM

SMILES: C/C=C/C(=O)NCCOc1ccc(Oc2c(-c3ccc(F)cc3)sc3cc(O)ccc23)cc1
- IC50 [1]: 21.7 µM
- IC50 [2]: > 50 µM
- IC50 [3]: 12.4 µM

SMILES: O=C(/C=C/CNCCOc1ccc(Oc2c(-c3ccc(F)cc3)sc3cc(O)ccc23)cc1)N1CCCCC1
- IC50 [1]: 16.4 µM
- IC50 [2]: > 50 µM
- IC50 [3]: 8.43 µM

SMILES: O=C(/C=C/CN1CC(Oc2ccc(Oc3c(-c4ccc(F)cc4)sc4cc(O)ccc34)cc2)C1)N1CCCC1
- IC50 [1]: 8.45 µM
- IC50 [2]: > 50 µM
- IC50 [3]: 9.15 µM
- Ratio IC50 [11]: 1.35
- Ratio IC50 [12]: 2
